Here are results for three compounds from PMC5161678 (Clinical cancer research : an official journal of the …, 2016).

One series relates to CD5+CD19+ CLL B-cells. Put plainly: CLL B-cell viability by Annexin V/PI staining in NLC cocultures. The format is cell-based, human. Conditions: for CLL viability: long-term NLC/CLL cocultures, ruxolitinib 5 μM, fedratinib 5 μM, pacritinib 1 μM.
The target in series [1] is T1, CSF-1R (Homo sapiens, UniProt P07333). Description: in vitro radiometric kinase assay. Format: biochemical.
Series [2] deals with monocyte-derived macrophages. Description: monocyte and monocyte-derived macrophage viability. The format is cell-based, human.
Another series has as its system lymphoma. Conditions: cited from earlier work.
Series [3] addresses T1, CSF-1R. Put plainly: CSF-1R phosphorylation sandwich ELISA in CSF-1 treated monocytes. The format is cell-based. Conditions: recombinant CSF-1 10 ng/mL, 5 minutes, fedratinib 5 μM, pacritinib 1 μM.
The test system of a further series is ERK and AKT. Description: ERK and AKT phosphorylation in CSF-1 treated monocytes. The format is cell-based, human. Conditions: pacritinib. An outline of the steps: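 Healthy-donor monocytes were CD14 bead-selected from PBMC, cultured overnight, then stimulated 5 min with recombinant human CSF-1 (10 ng/mL) plus test compound or DMSO vehicle. Lysis buffer: Tris pH 7.5, EDTA, NaCl, NP-40, deoxycholate, SDS and protease/phosphatase inhibitors. SDS-PAGE on 5–12% gradient gels, PVDF transfer, 1 h milk block. Probed for total and pT308/pS473 AKT, and total and pT202/Y204 ERK1/2.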

Another series relates to nurse-like cells (NLC). Description: NLC generation and survival in CLL patient PBMC cultures. Format: cell-based, human. Conditions: pacritinib 1 μM; for NLC survival: CLL PBMC cultured 7–10 days, ruxolitinib 5 μM; for NLC survival / intact NLC by morphology: fedratinib 5 μM; for intact NLC by morphology: established NLC cultures treated for 24 hours. An outline of the steps:
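PBMC from CLL patients not on therapy were plated at 3–5 × 10^6 cells/mL in RPMI with 10% FBS at 37°C, 5% CO2 for 7–10 days, then given test compound or DMSO vehicle. NLC were counted by morphology in five high-power fields or as high forward/side-scatter events by flow cytometry. Viability was read by annexin V/PI. For some cultures, CLL cells were gently removed before treatment.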

For series [4] the following is noted: in vivo; cited from earlier work.
In series [5] the test system is CSF-1R. Conditions: CSF-1R in vitro; cited from earlier work.

T1 sequence (P07333 20-972): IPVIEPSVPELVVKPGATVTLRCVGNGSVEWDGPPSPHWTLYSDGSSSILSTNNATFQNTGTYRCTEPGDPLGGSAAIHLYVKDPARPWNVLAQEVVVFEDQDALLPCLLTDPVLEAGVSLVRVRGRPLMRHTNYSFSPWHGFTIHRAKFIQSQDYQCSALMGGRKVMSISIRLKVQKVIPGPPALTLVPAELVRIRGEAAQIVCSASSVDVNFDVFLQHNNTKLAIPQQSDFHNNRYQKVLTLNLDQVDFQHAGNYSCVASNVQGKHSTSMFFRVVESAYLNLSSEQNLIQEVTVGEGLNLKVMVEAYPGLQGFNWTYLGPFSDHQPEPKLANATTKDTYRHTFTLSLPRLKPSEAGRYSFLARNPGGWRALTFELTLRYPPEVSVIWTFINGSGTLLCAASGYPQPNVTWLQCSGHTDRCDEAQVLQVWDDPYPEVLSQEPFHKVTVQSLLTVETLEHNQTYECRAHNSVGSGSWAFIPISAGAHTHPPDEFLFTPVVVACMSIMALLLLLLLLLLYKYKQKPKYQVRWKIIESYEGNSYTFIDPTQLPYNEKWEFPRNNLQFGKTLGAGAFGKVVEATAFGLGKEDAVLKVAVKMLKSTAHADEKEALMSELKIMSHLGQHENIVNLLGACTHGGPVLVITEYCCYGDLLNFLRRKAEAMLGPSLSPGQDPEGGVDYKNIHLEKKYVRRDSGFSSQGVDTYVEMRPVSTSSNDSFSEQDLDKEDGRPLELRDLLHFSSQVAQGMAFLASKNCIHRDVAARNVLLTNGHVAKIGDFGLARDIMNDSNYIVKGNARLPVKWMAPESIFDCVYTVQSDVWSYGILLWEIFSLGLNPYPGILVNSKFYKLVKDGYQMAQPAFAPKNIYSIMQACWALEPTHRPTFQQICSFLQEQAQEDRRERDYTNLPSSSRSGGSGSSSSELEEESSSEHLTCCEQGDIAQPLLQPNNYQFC

As for `C1=C/COCc2cc(ccc2OCCN2CCCC2)Nc2nccc(n2)-c2cccc(c2)COC/1` [pacritinib], the CLL viability result in the series with CD5+CD19+ CLL B-cells is given as “significantly reduced”. Moreover, the “induction of apoptosis in CLL samples” value in the series on CD5+CD19+ CLL B-cells (paired CLL samples, ibrutinib 1 uM or pacritinib 1 uM) is recorded as “significant increase”. At CSF-1R [1], the half-maximal inhibitory concentration (IC50) (as a rule, the midpoint of a concentration-inhibition curve) is below 50 nM. Moreover, the “IC50 (in words)” value against CSF-1R [1] (CSF-1R) was “low nanomolar range”. Also, the “monocyte and monocyte-derived macrophage viability” value in series [2] (CSF-1-treated monocytes, clinically achievable concentrations) is “significantly impaired”. For the same compound, the “signs of apoptotic cell death” value in [2] (pacritinib-treated macrophages) was “caspase 3 activation, loss of mitochondrial membrane potential, and changes in cell morphology”. Further, the tolerability result with lymphoma (patients with lymphoma) is “well tolerated”. In addition, the clinical activity entry in the series with lymphoma (various NHL, including CLL) is “clinical activity”. In addition, at CSF-1R [3], the “total CSF-1R phosphorylation” value was “significantly reduced”. For the same compound, the “downstream phosphorylation of ERK and AKT” value in the series on ERK and AKT is “significantly impaired”. Besides, in the series with nurse-like cells (NLC), the NLC survival entry is “significant, and near total, loss”; the “intact NLC by morphology” value is reported as “rarely observed”. Besides, the “viable NLC by annexin V/PI staining” value in the series with nurse-like cells (NLC) (CLL cells removed from established NLC cultures, 24 hours) is on record as “viable NLC were no longer identified”.
As to `Cc1cnc(Nc2ccc(OCCN3CCCC3)cc2)nc1Nc1cccc(S(=O)(=O)NC(C)(C)C)c1` [fedratinib], the CLL viability result with CD5+CD19+ CLL B-cells is on record as “significantly reduced”. The clinically achievable concentrations in series [4] is 1 to 5 µM. For the same compound, the IC50 in the series on CSF-1R [5] was above 1000 nM. Further, on CSF-1R [3], the “total CSF-1R phosphorylation” value is recorded as “significantly reduced”. Moreover, in the series with nurse-like cells (NLC), the NLC survival entry is “significant, and near total, loss”; the “intact NLC by morphology” value is “rarely observed”.
With `N#CC[C@H](C1CCCC1)n1cc(-c2ncnc3[nH]ccc23)cn1` [ruxolitinib], in the series on CSF-1R [5], the IC50 is around 1000 nM. In addition, the NLC survival result in the series with nurse-like cells (NLC) is reported as “modest”.
